One assay has as its system Bacteroides fragilis. The experiment in a line: In vitro antibacterial activity against Bacteroides fragilis S2. Format: functional. The gist of the method:
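Anaerobic MICs were determined in microtiter plates in Schaedler's broth supplemented with coenzyme I and hemin. Incubation was under an oxygen-free hydrogen-carbon dioxide atmosphere.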

For a further assay, the system named is Citrobacter freundii. The experiment in a line: In vitro antibacterial activity against Citrobacter freundii BS-16 (constitutive beta-lactamase producer). Format: functional. In outline:
(§1)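 MIC was determined by agar dilution on Mueller-Hinton agar. Serial 2-fold aqueous dilutions were diluted 10-fold in agar to give final concentrations of 128 to 0.0156 μg/mL. Plates were inoculated by Steers replicator with overnight broth cultures diluted 100-fold.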

Another assay deals with Klebsiella pneumoniae. As to the kind of experiment: In vitro antibacterial activity against Klebsiella pneumoniae A. Type of assay: functional. In outline: as §1
A further assay deals with Staphylococcus aureus. As to the kind of experiment: Minimum inhibitory concentration to the compound inhibiting [14C]- Penicillin G binding to Staphylococcus aureus ATCC 29213 Penicillin binding protein.
The subject of the next assay is Streptococcus pneumoniae. The experiment in a line: In vitro antibacterial activity against Streptococcus pneumoniae 6301. Format: functional. In outline:
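Streptococcal MICs were determined by agar dilution on brain heart infusion agar supplemented with 20 units/mL bovine liver catalase. Final concentrations were 128 to 0.0156 μg/mL from 2-fold dilutions. Inocula were overnight broth cultures diluted 100-fold, applied by Steers replicator.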

Assay [1] concerns Penicillin-binding protein 3 FtsI (Escherichia coli K-12). The experiment in a line: Concentration inhibiting [14C]- Penicillin G binding to Escherichia coli UB1005 PBP3 (penicillin binding protein) 60 kDa.
Assay [2] deals with Penicillin-binding protein 4 (Staphylococcus aureus) (UniProt P72355). The experiment in a line: Concentration inhibiting [14C]- Penicillin G binding to Staphylococcus aureus ATCC 29213 Penicillin binding protein 4 41 kDa.
A further assay deals with Escherichia coli. As to the kind of experiment: Minimum inhibitory concentration of the Penicillin G binding to Escherichia coli UB1005 PBPs.

The values below come from ChEMBL document CHEMBL1126202, “Dual-action penems and carbapenems” (J Med Chem, 1992).

SMILES strings stand for the structures.

By IC90 is commonly meant the point of the concentration-response curve where the effect stands at 90%. A higher IC90 goes with a need for much substance.

Turning to `C[C@@H](O)[C@H]1C(=O)N2C(C(=O)[O-])=C(CO)S[C@H]12.[Na+]`, the MIC with Bacteroides fragilis is less than 0.125 µg/mL; against Citrobacter freundii, 4 µg/mL; in the assay with Klebsiella pneumoniae, 4 µg/mL; against Staphylococcus aureus, 0.25 µg/mL; in the assay with Streptococcus pneumoniae it was 0.125 µg/mL.
For `C[C@@H](O)[C@H]1C(=O)N2C(C(=O)[O-])=C(COC(=O)c3cn(CCF)c4c(F)c(N5CCN(C)CC5)c(F)cc4c3=O)S[C@H]12.[Na+]`, in assay [1], the IC90 amounted to 30 µg/mL.
Take `C[C@@H](O)[C@H]1C(=O)N2C(C(=O)[O-])=C(COC(=O)N3CCN(c4cc5c(cc4F)c(=O)c(C(=O)O)cn5C4CC4)CC3)S[C@H]12.[Na+]`: the concentration for an effect of 90% (IC90) in assay [2] was found to be 2 µg/mL. In the assay with Escherichia coli, this compound had an MIC of 4 µg/mL.
